Compound activity: PubChem, several laboratories
Rows were chosen to be rich in hits. Some 2.4% of all compounds tested hit in one or more screens of this group.
RanGTP-Impb inh: inhibitors of RanGTP-importin-beta interaction, primary screen, biochemical, FRET, CFP-Ran, YFP-importin-beta, homogeneous; AID 2216; inhibition, % (no concentration beside the values); hit rate 1.1% among 300,000; cell-free CFP-Ran/YFP-importin-beta FRET ratio;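 active = more than half of the replicate wells show a fall in the fluorescence ratio signal beyond about 16%, limit read from the data, passing the limit was not always enough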;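 note: 0% = DMSO wells and 100% = Ran loaded with GDP instead of GTP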
EBV gp42 inh: EBV gp42 inhibition. Fluorescence polarization binding assay, mP read-out. hit rate 0.42% among 220,000. AID 1085. inhibition, % (tested at 21.74 µM). Q1HVG2; in the data active = inhibition above about 50%
MEX-5 binding: C. elegans MEX-5 TCR-2 RNA binding activity; Q9XUB2; MEX-5/FITC-TCR2 RNA binding, fluorescence polarization; hits give low values; activity score (negative = inhibition of binding), % at 10 µM; hit rate 0.38% among 300,000; AID 1832;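 active = inhibition past about -25% in most replicates, and total fluorescence under double the plate's negative control median, limit read from the data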;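 note: 0% = DMSO and -100% = 5 µM competing unlabeled TCR2 RNA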
Target sequence (Q9XUB2 whole entry, looked up): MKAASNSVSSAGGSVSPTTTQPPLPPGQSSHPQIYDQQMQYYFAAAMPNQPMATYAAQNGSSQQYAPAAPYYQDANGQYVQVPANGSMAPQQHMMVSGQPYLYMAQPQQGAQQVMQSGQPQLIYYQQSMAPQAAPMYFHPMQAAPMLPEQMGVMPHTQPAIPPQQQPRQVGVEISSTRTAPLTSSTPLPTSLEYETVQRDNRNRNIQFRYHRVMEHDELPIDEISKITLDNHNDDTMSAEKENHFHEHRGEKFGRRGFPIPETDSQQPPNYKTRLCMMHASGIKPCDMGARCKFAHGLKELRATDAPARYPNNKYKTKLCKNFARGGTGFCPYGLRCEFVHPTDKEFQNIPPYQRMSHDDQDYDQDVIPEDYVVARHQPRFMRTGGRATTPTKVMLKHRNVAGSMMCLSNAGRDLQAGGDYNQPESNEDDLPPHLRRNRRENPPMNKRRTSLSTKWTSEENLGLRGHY
Runt-SMMHC FRET: Runt domain-CBFb-SMMHC interaction inhibition. Q01196+Q13951. Cerulean-Runt/Venus-CBFb-SMMHC FRET ratio 530/480, 1 h. inhibition, % at 20 µM. hit rate 0.74% among 220,000;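 active = mean inhibition across duplicate retests at 20 µM reaching about 50%, limit read from the data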;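 note: 0% = DMSO wells and 100% = wells with excess untagged CBFb-SMMHC; inhibitors lower the FRET ratio by blocking Runt binding to CBFb-SMMHC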
LANA-H2A inh: blocks KSHV LANA binding to histone H2A/H2B | Q9QR71 | cell-free LANA-H2A/H2B peptide, fluorescence polarization | inhibition, % (concentration not given with the values) | hit rate 0.6% among 320,000 | AID 2629; in the data active = inhibition mostly above about 10%, no sharp cut-off; inactive = mostly below about 6.7%
Runt-CBFb FRET: blocks binding of human RUNX1 Runt domain to CBFb | Q01196+Q13951 | Cerulean-Runt/Venus-CBFb FRET ratio 530/480, 1 h | inhibition, % at 20 µM | hit rate 0.46% among 220,000 | AID 1496;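 active = inhibition over about 50% at 20 µM in the single-dose screen, limit read from the data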;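 note: 0% = DMSO wells and 100% = excess unlabeled CBFb competitor control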
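test system = Cerulean-Runt domain fusion protein, energy donor | probe or stimulus = Venus-CBFb binding partner, 100 nM | incubation = two 1 h room-temperature incubations shielded from light | detection = fluorescence energy transfer, 422 nm excitation, 530/480 nm emission | measure = loss of energy transfer signal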
* = called active by the depositor; u = inconclusive; x = no result shown; + = active, no number.

SMILES | RanGTP-Impb inh | EBV gp42 inh | MEX-5 binding | Runt-SMMHC FRET | LANA-H2A inh | Runt-CBFb FRET
O=C(c1ccc(C(=O)N2CCCc3ccccc32)s1)N1CCCc2ccccc21 | -1 | -3 | 0 | -8 | -2 | -1
O=C(C1CC(=O)N(c2ccc(Cl)cc2)C1)N1CCOCC1 (stereo not drawn) | -5 | x | 1 | x | 28* | x
CN(CC(=O)Nc1ccc(Cl)c(C(F)(F)F)c1)C(=O)Cc1ccsc1 | 2 | x | 1 | x | -6 | x
CC(C)(C)c1csc(NC(=O)c2cccnc2)n1 | 36* | x | 0 | x | -3 | x
CCCCNC(=O)CSc1nc2ccccc2c(=O)n1C1CCCC1 | -1 | -2 | 2 | 0 | 8 | -3
Cc1nn(-c2ccccc2)c(C)c1NC(=O)COc1cc(F)ccc1[N+](=O)[O-] | x | x | x | x | -2 | x
O=C(NCc1ccccc1)/C(=C/c1ccco1)NC(=O)c1ccco1 | -6 | -22 | 0 | -6 | -1 | 0
O=C(c1nc2n(n1)C(c1ccc(Cl)cc1)C=C(c1ccccc1)N2)N1CCOCC1 (stereo not drawn) | -67 | 77* | -16 | 62* | 0 | -16
COc1nc(N)c(S(=O)(=O)c2ccccc2C)cc1C#N | 5 | -43 | -15 | 60* | -4 | 20
COc1ccccc1-n1c(=O)oc2ccc(Cl)cc2c1=O | x | -14 | x | -2 | 1 | 1
Nc1nc(N2CCOCC2)cc(=O)[nH]1 | 20* | 18 | -3 | 19 | 1 | 6
Cc1nnc(SCC(=O)N2CC(=O)Nc3ccccc32)n1-c1ccccc1 | 0 | -12 | 2 | -1 | 2 | 3
O=C1CCCC2=C1C(c1ccc(Br)cc1)c1c([nH]c(=S)[nH]c1=O)N2 (stereo not drawn) | 3 | -10 | 1 | 68* | 1 | 46
COc1ccc(/C=C/c2nnc(NC(=O)CSc3ccc(C)cc3)s2)cc1 | 7 | -5 | 0 | 124* | x | 1
CCc1cc(C(=O)N2CCN(S(=O)(=O)c3ccccc3F)CC2)sc1C | x | x | x | x | + | x
CN1CC=C2C(C#N)=C(N)C(C#N)(C#N)C(c3ccsc3)C2C1 (stereo not drawn) | 65* | 24 | u | 80* | 10 | 66*
COc1ccc(C2N(c3ccccc3)CCN2c2ccccc2)cc1O | 25* | -12 | -1 | -2 | -4 | -1
CC(=O)c1nn(-c2cccc(Br)c2)cc1C(=O)c1ccc(Br)cc1 | 29* | -7 | -2 | 0 | 4 | 0
Cc1ccc(CN2CCN(C3CCC3)CC2CCO)cc1 (stereo not drawn) | -1 | x | 0 | x | 3 | x
COc1ccc(NC(=O)CCc2c(C)nc3nc(CNC(=O)c4cccc(F)c4)nn3c2C)cc1OC | 1 | x | 2 | x | -1 | x
COc1ccc(C2=CC3=C(Br)C(=O)C(C)(OC(=O)c4cccs4)C(=O)C3=CO2)cc1 (stereo not drawn) | -2 | x | -34* | x | -1 | x
COc1cccc(NC(=O)c2cc(-c3ccc(C)o3)nc3ccccc23)c1 | -1 | x | 0 | x | -5 | x
Cc1nn(C)cc1S(=O)(=O)N1CCCC(C(=O)O)C1 (stereo not drawn) | -4 | -7 | 1 | -2 | 9 | 0
COCCn1c(C)cc(C(=O)CSc2nc(C)cc(C)c2C#N)c1C | 8 | -18 | -4 | 58* | 0 | 10
CC1(C)C(C=C(Cl)Cl)C1C(=O)N(Cc1cccc(Cl)c1)C1CCS(=O)(=O)C1 (stereo not drawn) | -3 | -20 | 4 | 1 | 1 | -6
O=C(Cn1cnc2nc3n(c2c1=O)CCC3)NCc1ccccc1 | -2 | -26 | 0 | 2 | 0 | 0
CC(C)[C@H](NC(=O)OC(C)(C)C)C(=O)N/N=C/c1cccc2nccnc12 | 4 | -12 | x | 3 | 7 | -1
NS(=O)(=O)c1ccc(-c2ccc(/C=C3\NC(=S)NC3=O)o2)cc1 | 0 | x | -65* | x | 3 | x
CS(=O)(=O)N1CCC(Oc2cccc(C(=O)NCCCC3CCCC3)c2)CC1 | 9 | x | -1 | x | 0 | x
N#C/C(=C\C=C\c1ccccc1)c1nc(-c2ccc3c(c2)OCO3)cs1 | -87 | 156* | -6 | -245 | 2 | -324
